Article PMC9352467 (Neoplasia (New York, N.Y.), 2022)
Marks after values point to notes of the source that are not given here. One block for each compound: values may come before it.

Experiments:
HCT-116 and RKO cells = test: Western blotting of neddylation, CRLs substrates and DNA damage markers; assay type: cell-based, Human; conditions: 24 h
Method in brief: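 HCT-116 and RKO cells were treated with test compound or a reference NAE inhibitor; DNA damage markers (γH2AX, p-Chk1 Ser317, p-Chk2 T68) were read after 24 h. Lysis was in SDS buffer (50 mM Tris-HCl pH 6.8, 2% SDS, 100 mM DTT) with 10 min boiling. Lysates were run on 10% gels at 150 V for 1 h, blocked in 5% milk/TBST, and probed with primaries at 1:1000 and HRP secondaries. Three repeats.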

THP-1 = test: Cell viability assay; assay type: cell-based; conditions: Homo sapiens, THP-1, 72 h, read-out: IC50 (mean ± SD)
MV-4-11 = test: Cell viability assay; assay type: cell-based; conditions: Homo sapiens, MV4-11, 72 h, read-out: IC50 (mean ± SD)
Jurkat, Clone E6-1 = test: Cell viability assay; assay type: cell-based; conditions: Homo sapiens, 72 h, read-out: IC50 (mean ± SD)
NOMO-1 = test: Cell viability assay; assay type: cell-based; conditions: Homo sapiens, NOMO-1, 72 h, read-out: IC50 (mean ± SD)
KG-1 = test: Cell viability assay; assay type: cell-based; conditions: Homo sapiens, KG-1, 72 h, read-out: IC50 (mean ± SD)
SW48 = test: Cell viability assay; assay type: cell-based; conditions: Homo sapiens, SW48, 72 h, read-out: IC50 (mean ± SD)
COLO 205 = test: Cell viability assay; assay type: cell-based; conditions: Homo sapiens, COLO 205, 72 h, read-out: IC50 (mean ± SD)
HCT-116 = test: Cell viability assay; assay type: cell-based, Human
HT-29 = test: Cell viability assay; assay type: cell-based; conditions: Homo sapiens, HT-29, 72 h, read-out: IC50 (mean ± SD)
RKO = test: Cell viability assay; assay type: cell-based, Human
HCT 15 = test: Cell viability assay; assay type: cell-based; conditions: Homo sapiens, HCT-15, 72 h, read-out: IC50 (mean ± SD)
SW480 = test: Cell viability assay; assay type: cell-based; conditions: Homo sapiens, SW480, 72 h, read-out: IC50 (mean ± SD)
SW620 = test: Cell viability assay; assay type: cell-based; conditions: Homo sapiens, SW-620, 72 h, read-out: IC50 (mean ± SD)
Capan-1 = test: Cell viability assay; assay type: cell-based; conditions: Homo sapiens, CAPAN-1, 72 h, read-out: IC50 (mean ± SD)
MIA PaCa-2 = test: Cell viability assay; assay type: cell-based; conditions: Homo sapiens, MIA PaCa-2, 72 h, read-out: IC50 (mean ± SD)
SUIT-2 = test: Cell viability assay; assay type: cell-based; conditions: Homo sapiens, SUIT-2, 72 h, read-out: IC50 (mean ± SD)
Panc 02.03 = test: Cell viability assay; assay type: cell-based; conditions: Homo sapiens, Panc 02.03, 72 h, read-out: IC50 (mean ± SD)
HGC-27 = test: Cell viability assay; assay type: cell-based; conditions: Homo sapiens, HGC-27, 72 h, read-out: IC50 (mean ± SD)
NCI-N87 = test: Cell viability assay; assay type: cell-based; conditions: Homo sapiens, NCI-N87, 72 h, read-out: IC50 (mean ± SD)
DU 145 = test: Cell viability assay; assay type: cell-based; conditions: Homo sapiens, DU-145, 72 h, read-out: IC50 (mean ± SD)
LNCaP = test: Cell viability assay; assay type: cell-based; conditions: Homo sapiens, 72 h, read-out: IC50 (mean ± SD)
PC-3 = test: Cell viability assay; assay type: cell-based; conditions: Homo sapiens, PC-3, 72 h, read-out: IC50 (mean ± SD)
TOV-112D = test: Cell viability assay; assay type: cell-based; conditions: Homo sapiens, TOV112D, 72 h, read-out: IC50 (mean ± SD)
OVCAR-8 = test: Cell viability assay; assay type: cell-based; conditions: Homo sapiens, OVCAR-8, 72 h, read-out: IC50 (mean ± SD)
CHL-1 = test: Cell viability assay; assay type: cell-based; conditions: Homo sapiens, CHL-1, 72 h, read-out: IC50 (mean ± SD)
G-361 = test: Cell viability assay; assay type: cell-based; conditions: Homo sapiens, G-361, 72 h, read-out: IC50 (mean ± SD)
NCI-H226 = test: Cell viability assay; assay type: cell-based; conditions: Homo sapiens, NCI-H226, 72 h, read-out: IC50 (mean ± SD)
[1] = system: panel of 28 human cancer cell lines; test: Cell viability assay, whole panel; assay type: cell-based; conditions: 72 h, read-out: Average IC50 over the cell line panel
[2] = Plasma pharmacokinetic studies; assay type: in vivo, Sprague-Dawley (SD) rats; conditions: male, Sprague-Dawley, rat, 3 mg/kg
Method in brief: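 Male Sprague-Dawley rats (200–250 g) were fasted 12 h and dosed with test compound or reference at 1 mg/kg i.v. or 3 mg/kg p.o. The i.v. vehicle was DMSO/EtOH/PEG300/NaCl (5/5/40/50); the p.o. vehicle was DMSO/0.5% HPMC (5/95). Blood was sampled over time and assayed by LC/MS/MS. Three animals per time point; non-compartmental analysis.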

[3] = 1 mg/kg i.v.; SD rats plasma; ref [25]; cited from earlier work

IC50 (THP-1): 60.1 ± 32.2 nM | IC50 (MV-4-11): 121 ± 1.79 nM | IC50 (Jurkat, Clone E6-1): 284 ± 95.6 nM | IC50 (SW48): 79.5 ± 23.1 nM | IC50 (COLO 205): 54.2 ± 2.47 nM | IC50 (HCT-116; Homo sapiens, HCT-116, 72 h, read-out: IC50 (mean ± SD)): 60.8 ± 11.7 nM | IC50 (HT-29): 296 ± 32.3 nM | IC50 (HCT 15): 294 ± 80.3 nM | IC50 (SW480): 1090 ± 91.7 nM | IC50 (SW620): 5550 ± 2370 nM | IC50 (MIA PaCa-2): 109 ± 16.1 nM | IC50 (Panc 02.03): 356 ± 39.1 nM | IC50 (LNCaP): 52.5 ± 13.4 nM | IC50 (PC-3): 2430 ± 1050 nM | IC50 (OVCAR-8): 541 ± 64.2 nM | IC50 (NCI-H226): 1040 ± 624 nM | IC50 [1]: 647 nM | bioavailability ([2]; oral): 12.4% | AUC(0-t) ([2]; po): 208 ng·h/mL | Cmax ([2]; po): 64 ng/mL | Tmax ([2]; po): 0.92 h | half-life ([2]; po): 5.5 h
SMILES: NS(=O)(=O)OC[C@@H]1C[C@@H](n2ccc3c(N[C@H]4CCc5ccccc54)ncnc32)C[C@@H]1O [MLN4924]
DNA damage (γH2AX levels) (HCT-116 and RKO cells): accumulation of DNA double-strand breaks | IC50 (NOMO-1): 627 ± 77.8 nM | IC50 (KG-1): 936 ± 258 nM | IC50 (RKO; Homo sapiens, 72 h, read-out: IC50 (mean ± SD)): 150 ± 26.4 nM | IC50 (Capan-1): 96.5 ± 10.1 nM | IC50 (SUIT-2): 204 ± 29.1 nM | IC50 (HGC-27): 98.5 ± 28.3 nM | IC50 (NCI-N87): 865 ± 77.5 nM | IC50 (DU 145): 86.5 ± 15.1 nM | IC50 (TOV-112D): 229 ± 104 nM | IC50 (CHL-1): 320 ± 122 nM | IC50 (G-361): 1430 ± 684 nM | AUClast [3]: 560^a ng*h/mL | CL [3]: 29.70^a mL/min/kg | T1/2 [3]: 0.71^a h | Vss_obs [3]: 1783^a mL/kg

SMILES: CCOc1cccc(F)c1C#Cc1cn([C@@H]2O[C@H](CNS(N)(=O)=O)[C@@H](O)[C@H]2O)c2ncnc(N)c12 [TAS4464]
sensitivity of cell proliferation (HCT-116; HCT-116, Supplemental Figure 1b): profoundly sensitive | sensitivity of cell proliferation (RKO; Supplemental Figure 1b): profoundly sensitive
